Measured values published in ChEMBL document CHEMBL1641413, “Identification of 3-sulfonylindazole derivatives as potent and selective 5-HT(6) antagonists” (Bioorg Med Chem, 2011).
Calls of active or inactive are those of the source. The rule behind the calls is not given here.

What was measured:
[1] = Half life in rat microsomes; format: ADME, Microsome
[2] = target: T1, 5-hydroxytryptamine receptor 2C (Homo sapiens, UniProt P28335); assay: Binding affinity to 5-HT2C receptor
T1 sequence (P28335 whole entry): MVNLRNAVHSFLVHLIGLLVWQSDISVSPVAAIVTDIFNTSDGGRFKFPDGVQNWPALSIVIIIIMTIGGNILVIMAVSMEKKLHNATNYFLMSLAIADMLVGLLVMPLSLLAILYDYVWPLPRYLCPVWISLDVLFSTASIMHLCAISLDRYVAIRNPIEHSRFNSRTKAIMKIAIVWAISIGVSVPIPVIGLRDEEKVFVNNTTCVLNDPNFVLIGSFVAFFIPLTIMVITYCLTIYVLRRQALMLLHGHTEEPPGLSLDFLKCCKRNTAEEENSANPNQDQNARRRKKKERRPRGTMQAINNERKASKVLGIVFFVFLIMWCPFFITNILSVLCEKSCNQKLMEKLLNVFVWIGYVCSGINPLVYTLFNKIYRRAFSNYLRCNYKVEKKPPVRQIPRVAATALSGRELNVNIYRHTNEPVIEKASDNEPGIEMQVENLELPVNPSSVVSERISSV

[3] = Binding affinity to P-glycoprotein
[4] = target: 5-hydroxytryptamine receptor 7 (Homo sapiens, UniProt P34969); assay: Binding affinity to 5-HT7 receptor
[5] = Half life in human microsomes; format: ADME, Microsome
[6] = target: T2, 5-hydroxytryptamine receptor 2B (Homo sapiens, UniProt P41595); assay: Binding affinity to 5-HT2B receptor
D(2) dopamine receptor = D(2) dopamine receptor (Homo sapiens, UniProt P14416); assay: Binding affinity to dopamine D2 receptor
[7] = target: T3, Alpha-2A adrenergic receptor (Homo sapiens, UniProt P08913); assay: Binding affinity to adrenergic alpha2A receptor
T3 sequence (P08913 whole entry): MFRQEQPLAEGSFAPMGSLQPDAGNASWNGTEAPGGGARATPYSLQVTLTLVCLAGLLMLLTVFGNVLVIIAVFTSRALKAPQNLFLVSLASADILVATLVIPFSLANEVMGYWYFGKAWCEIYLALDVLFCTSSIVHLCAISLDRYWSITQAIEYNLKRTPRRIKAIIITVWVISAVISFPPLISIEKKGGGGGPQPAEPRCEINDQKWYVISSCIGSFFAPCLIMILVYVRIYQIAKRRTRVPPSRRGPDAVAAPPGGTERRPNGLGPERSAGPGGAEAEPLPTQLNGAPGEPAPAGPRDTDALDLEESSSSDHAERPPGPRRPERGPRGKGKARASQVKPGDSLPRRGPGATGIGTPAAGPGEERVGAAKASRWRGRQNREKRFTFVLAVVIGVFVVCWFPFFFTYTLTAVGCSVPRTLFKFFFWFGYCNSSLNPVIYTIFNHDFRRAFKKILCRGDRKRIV

[8] = target: T4, 5-hydroxytryptamine receptor 6 (Homo sapiens, UniProt P50406); assay: Displacement of [3H]-LSD from cloned human 5-HT6 receptor expressed in human HeLa cells; format: cell-based
How it was run: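 Radioligand displacement of [³H]-LSD from cloned human 5-HT6 receptors stably expressed in HeLa cells; compounds tested as HCl salts; Ki values determined in triplicate.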

[9] = % bound in plasma; format: ADME, cell-free; conditions: read-out: PPB
[10] = target: 5-hydroxytryptamine receptor 1D (Homo sapiens, UniProt P28221); assay: Binding affinity to 5-HT1D receptor
[11] = target: T5, 5-hydroxytryptamine receptor 1A (Homo sapiens, UniProt P08908); assay: Binding affinity to 5-HT1A receptor
T5 sequence (P08908 whole entry): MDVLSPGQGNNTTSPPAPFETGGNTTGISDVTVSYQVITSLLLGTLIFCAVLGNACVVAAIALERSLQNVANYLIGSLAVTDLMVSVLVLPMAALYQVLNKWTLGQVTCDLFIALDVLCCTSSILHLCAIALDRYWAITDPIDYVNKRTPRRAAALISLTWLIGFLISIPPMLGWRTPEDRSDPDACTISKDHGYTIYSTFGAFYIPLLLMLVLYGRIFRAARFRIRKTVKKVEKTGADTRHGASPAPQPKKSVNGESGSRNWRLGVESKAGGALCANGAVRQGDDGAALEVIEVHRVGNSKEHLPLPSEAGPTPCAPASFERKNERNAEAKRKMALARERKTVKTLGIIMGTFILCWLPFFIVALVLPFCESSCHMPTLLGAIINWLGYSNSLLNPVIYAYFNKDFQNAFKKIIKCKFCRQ

[12] = target: 5-hydroxytryptamine receptor 1B (Homo sapiens, UniProt P28222); assay: Binding affinity to 5-HT1B receptor
[13] = target: T4, 5-hydroxytryptamine receptor 6; assay: Antagonist activity at cloned human 5-HT6 receptor expressed in human HeLa cells assessed as inhibition of 5HT-induced cyclic AMP formation; format: functional, cell-based
[14] = target: T2, 5-hydroxytryptamine receptor 2B; assay: Agonist activity at 5-HT2B receptor at 0.1 nM to 10 uM by FLIPR assay; format: functional
[15] = Solubility of the compound in water; format: physicochemical

T2 sequence (P41595 whole entry): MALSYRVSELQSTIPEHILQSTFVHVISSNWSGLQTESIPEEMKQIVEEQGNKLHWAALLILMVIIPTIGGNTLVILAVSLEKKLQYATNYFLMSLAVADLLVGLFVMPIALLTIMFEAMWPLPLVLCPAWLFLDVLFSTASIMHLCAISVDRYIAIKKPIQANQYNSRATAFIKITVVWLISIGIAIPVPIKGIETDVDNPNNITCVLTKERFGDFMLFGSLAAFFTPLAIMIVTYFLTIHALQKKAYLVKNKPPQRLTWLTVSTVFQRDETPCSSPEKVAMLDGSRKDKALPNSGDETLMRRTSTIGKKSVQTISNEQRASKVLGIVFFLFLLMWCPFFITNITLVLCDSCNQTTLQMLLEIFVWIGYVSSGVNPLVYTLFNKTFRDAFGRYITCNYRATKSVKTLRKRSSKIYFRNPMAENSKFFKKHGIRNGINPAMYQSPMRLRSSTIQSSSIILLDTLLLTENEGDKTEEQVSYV
Chain of D(2) dopamine receptor (P14416 whole entry): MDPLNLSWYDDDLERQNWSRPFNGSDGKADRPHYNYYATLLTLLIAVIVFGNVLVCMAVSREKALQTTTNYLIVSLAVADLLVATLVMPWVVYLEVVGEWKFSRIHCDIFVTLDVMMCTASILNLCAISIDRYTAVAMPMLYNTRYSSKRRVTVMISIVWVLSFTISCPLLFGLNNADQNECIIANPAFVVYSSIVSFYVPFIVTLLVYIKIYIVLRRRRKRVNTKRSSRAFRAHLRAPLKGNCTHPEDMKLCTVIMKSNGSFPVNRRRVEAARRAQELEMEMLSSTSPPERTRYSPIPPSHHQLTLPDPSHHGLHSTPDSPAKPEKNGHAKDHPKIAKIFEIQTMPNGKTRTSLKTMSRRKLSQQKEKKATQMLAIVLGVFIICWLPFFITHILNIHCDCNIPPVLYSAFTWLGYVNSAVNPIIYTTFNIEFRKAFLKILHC
Chain of 5-hydroxytryptamine receptor 7 (P34969 whole entry): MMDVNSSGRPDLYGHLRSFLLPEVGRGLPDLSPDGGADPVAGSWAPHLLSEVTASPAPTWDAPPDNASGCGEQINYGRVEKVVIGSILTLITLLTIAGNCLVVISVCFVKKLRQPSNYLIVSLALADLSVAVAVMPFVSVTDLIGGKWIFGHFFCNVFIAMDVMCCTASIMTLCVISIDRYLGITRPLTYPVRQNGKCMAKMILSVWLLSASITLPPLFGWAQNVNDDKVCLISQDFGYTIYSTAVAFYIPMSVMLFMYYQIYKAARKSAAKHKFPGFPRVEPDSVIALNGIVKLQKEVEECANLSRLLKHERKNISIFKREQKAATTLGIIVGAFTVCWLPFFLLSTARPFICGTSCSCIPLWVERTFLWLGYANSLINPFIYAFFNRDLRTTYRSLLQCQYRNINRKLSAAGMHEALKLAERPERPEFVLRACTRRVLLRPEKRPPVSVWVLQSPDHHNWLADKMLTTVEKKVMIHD
Chain of 5-hydroxytryptamine receptor 1B (P28222 whole entry): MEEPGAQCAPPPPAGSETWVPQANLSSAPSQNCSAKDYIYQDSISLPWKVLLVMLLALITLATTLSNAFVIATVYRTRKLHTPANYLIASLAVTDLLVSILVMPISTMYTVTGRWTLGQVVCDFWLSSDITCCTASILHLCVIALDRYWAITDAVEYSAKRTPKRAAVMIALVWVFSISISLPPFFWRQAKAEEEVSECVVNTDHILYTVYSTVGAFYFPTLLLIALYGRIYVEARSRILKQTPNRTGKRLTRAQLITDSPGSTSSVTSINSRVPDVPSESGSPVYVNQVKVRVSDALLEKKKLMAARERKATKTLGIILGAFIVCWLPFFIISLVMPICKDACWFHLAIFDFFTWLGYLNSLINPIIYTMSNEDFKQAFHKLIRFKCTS
Chain of 5-hydroxytryptamine receptor 1D (P28221 whole entry): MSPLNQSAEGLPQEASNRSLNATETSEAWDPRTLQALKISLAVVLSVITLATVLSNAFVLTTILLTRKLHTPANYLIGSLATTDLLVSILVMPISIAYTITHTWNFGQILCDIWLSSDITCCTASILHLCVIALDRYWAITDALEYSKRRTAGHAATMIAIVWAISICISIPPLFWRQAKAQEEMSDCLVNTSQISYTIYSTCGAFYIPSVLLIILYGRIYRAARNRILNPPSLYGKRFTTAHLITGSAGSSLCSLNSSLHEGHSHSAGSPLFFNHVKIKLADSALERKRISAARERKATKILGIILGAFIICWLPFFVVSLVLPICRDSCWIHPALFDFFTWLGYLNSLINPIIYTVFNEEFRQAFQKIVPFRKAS
T4 sequence (P50406 whole entry): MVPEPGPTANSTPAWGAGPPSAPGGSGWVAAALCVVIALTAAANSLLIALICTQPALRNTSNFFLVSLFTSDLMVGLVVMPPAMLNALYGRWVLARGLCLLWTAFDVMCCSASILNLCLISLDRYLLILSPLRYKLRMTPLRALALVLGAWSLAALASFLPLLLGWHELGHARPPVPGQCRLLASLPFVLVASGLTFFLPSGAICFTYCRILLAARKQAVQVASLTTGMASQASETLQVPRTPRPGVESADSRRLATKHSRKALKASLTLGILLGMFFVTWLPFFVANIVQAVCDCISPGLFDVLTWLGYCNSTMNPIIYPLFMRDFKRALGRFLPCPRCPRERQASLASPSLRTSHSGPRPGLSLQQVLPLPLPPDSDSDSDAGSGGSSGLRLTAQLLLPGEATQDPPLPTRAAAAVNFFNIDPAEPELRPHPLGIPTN

CC(C)c1ccc(S(=O)(=O)c2n[nH]c3ccc(NC4CCNCC4)cc23)cc1.Cl
half-life [1]: > 30 min
Ki [2]: 1770 nM
Activity [3]: inactive
Ki [4]: > 5000 nM
half-life [5]: > 30 min
Ki [6]: 1760 nM
Ki (D(2) dopamine receptor): > 5000 nM
Ki [7]: > 5000 nM
Ki [8]: 1 nM
fraction unbound [9]: > 0.2
Ki [10]: 1500 nM
Ki [11]: 859 nM
Ki [12]: 2730 nM
IC50 [13]: 14 nM
Activity [14]: inactive
solubility [15]: > 100 µg/mL

O=C(Nc1cccc2c(S(=O)(=O)c3cccc4ccccc34)n[nH]c12)C1CCCNC1 (stereo unspecified)
Ki [8]: 9.8 nM
fraction unbound [9]: > 0.2
IC50 [13]: 48 nM

O=S(=O)(c1ccc(F)cc1)c1n[nH]c2ccc(NC3CCNCC3)cc12
Ki [8]: 6.3 nM
fraction unbound [9]: > 0.2
IC50 [13]: 118 nM

O=C(Nc1ccc2c(S(=O)(=O)c3cccc4ccccc34)n[nH]c2c1)C1CCNCC1
Ki [8]: 31 nM
fraction unbound [9]: > 0.2

CN(C)CCN(C)Cc1ccc2[nH]nc(S(=O)(=O)c3cccc4ccccc34)c2c1
Ki [8]: 14 nM
fraction unbound [9]: > 0.2
IC50 [13]: 91 nM

NCCC(=O)Nc1cccc2c(S(=O)(=O)c3cccc4ccccc34)n[nH]c12
Ki [8]: 3.4 nM
fraction unbound [9]: > 0.2

COc1ccc(S(=O)(=O)c2n[nH]c3ccc(NC4CCNCC4)cc23)cc1
Ki [8]: 9.8 nM
fraction unbound [9]: > 0.2
IC50 [13]: 126 nM

O=C(CCN1CCCCC1)Nc1ccc2c(S(=O)(=O)c3cccc4ccccc34)n[nH]c2c1
Ki [8]: 12 nM
fraction unbound [9]: > 0.2
IC50 [13]: 90 nM

NCCNCc1ccc2[nH]nc(S(=O)(=O)c3cccc4ccccc34)c2c1
Ki [8]: 12 nM
fraction unbound [9]: > 0.2
IC50 [13]: 156 nM

O=S(=O)(c1ccccc1)c1n[nH]c2ccc(NC3CCNCC3)cc12
Ki [8]: 3.1 nM
fraction unbound [9]: > 0.2
IC50 [13]: 125 nM

O=S(=O)(c1ccc(Cl)cc1)c1n[nH]c2ccc(NC3CCNCC3)cc12
Ki [8]: 2.3 nM
fraction unbound [9]: > 0.2
IC50 [13]: 44 nM

O=S(=O)(c1cccc2ccccc12)c1n[nH]c2cccc(NCC3CCNCC3)c12
Ki [8]: 9.5 nM
fraction unbound [9]: > 0.2
IC50 [13]: 21 nM

NCCNc1ccc2c(S(=O)(=O)c3cccc4ccccc34)n[nH]c2c1
Ki [8]: 17 nM
fraction unbound [9]: > 0.2
IC50 [13]: 87 nM

O=S(=O)(c1ccc(C(F)(F)F)cc1)c1n[nH]c2ccc(NC3CCNCC3)cc12
Ki [8]: 1.5 nM
fraction unbound [9]: > 0.2
IC50 [13]: 27 nM

O=S(=O)(c1cccc2ccccc12)c1n[nH]c2ccc(NCC3CCNCC3)cc12
Ki [8]: 3.5 nM
fraction unbound [9]: > 0.2
IC50 [13]: 174 nM

CCN(CC)CCC(=O)Nc1cccc2c(S(=O)(=O)c3cccc4ccccc34)n[nH]c12
Ki [8]: 27 nM
fraction unbound [9]: > 0.2
IC50 [13]: 137 nM

CC(N)CNc1ccc2[nH]nc(S(=O)(=O)c3cccc4ccccc34)c2c1 (stereo unspecified)
Ki [8]: 1.4 nM
fraction unbound [9]: > 0.2
IC50 [13]: 30 nM

O=S(=O)(c1cccc2ccccc12)c1n[nH]c2c(NC3CCNCC3)cccc12
Ki [8]: 30 nM
fraction unbound [9]: > 0.2

Cc1cccc(S(=O)(=O)c2n[nH]c3ccc(NC4CCNCC4)cc23)c1
Ki [8]: 0.8 nM
fraction unbound [9]: > 0.2
IC50 [13]: 19 nM

CN(C)CCNC(=O)c1ccc2[nH]nc(S(=O)(=O)c3cccc4ccccc34)c2c1
Ki [8]: 2.9 nM
fraction unbound [9]: > 0.2
IC50 [13]: 103 nM

O=C(NCCN1CCCCC1)c1ccc2[nH]nc(S(=O)(=O)c3cccc4ccccc34)c2c1
Ki [8]: 107 nM
fraction unbound [9]: > 0.2

O=S(=O)(c1cccc2ccccc12)c1n[nH]c2ccc(NC3CCCNC3)cc12 (stereo unspecified)
Ki [8]: 1.7 nM
fraction unbound [9]: > 0.2
IC50 [13]: 95 nM

Cl.O=S(=O)(c1ccc2ccccc2c1)c1n[nH]c2ccc(NC3CCNCC3)cc12
half-life [1]: > 30 min
Ki [2]: > 5000 nM
Activity [3]: inactive
Ki [4]: > 5000 nM
half-life [5]: > 30 min
Ki [6]: 675 nM
Ki (D(2) dopamine receptor): > 5000 nM
Ki [7]: > 5000 nM
Ki [8]: 0.6 nM
fraction unbound [9]: > 0.2
Ki [10]: > 5000 nM
Ki [11]: 4350 nM
Ki [12]: > 5000 nM
IC50 [13]: 16 nM
Activity [14]: inactive
solubility [15]: > 100 µg/mL

CN(C)CCC(=O)Nc1cccc2c(S(=O)(=O)c3cccc4ccccc34)n[nH]c12
Ki [8]: 4.8 nM
fraction unbound [9]: > 0.2
IC50 [13]: 137 nM

Cl.NCCC(=O)Nc1ccc2[nH]nc(S(=O)(=O)c3cccc4ccccc34)c2c1
half-life [1]: > 30 min
Ki [2]: 573 nM
Activity [3]: inactive
Ki [4]: > 5000 nM
half-life [5]: > 30 min
Ki [6]: 344 nM
Ki (D(2) dopamine receptor): > 5000 nM
Ki [7]: > 5000 nM
Ki [8]: 1.5 nM
fraction unbound [9]: > 0.2
Ki [10]: > 5000 nM
Ki [11]: > 5000 nM
Ki [12]: > 5000 nM
IC50 [13]: 3.8 nM
Activity [14]: inactive
solubility [15]: > 100 µg/mL

O=S(=O)(c1cccc2ccccc12)c1n[nH]c2cc(NC3CCCNC3)ccc12 (stereo unspecified)
Ki [8]: 57 nM
fraction unbound [9]: > 0.2

O=S(=O)(c1cccc2ccccc12)c1n[nH]c2cccc(NC3CCCNC3)c12 (stereo unspecified)
Ki [8]: 4.2 nM
fraction unbound [9]: > 0.2
IC50 [13]: 88 nM

CN(C)CCC(=O)Nc1ccc2c(S(=O)(=O)c3cccc4ccccc34)n[nH]c2c1
Ki [8]: 44 nM
fraction unbound [9]: > 0.2

O=S(=O)(c1cccc2ccccc12)c1n[nH]c2cc(NCC3CCNCC3)ccc12
Ki [8]: 44 nM
fraction unbound [9]: > 0.2

NCCNc1ccc2[nH]nc(S(=O)(=O)c3cccc4ccccc34)c2c1
Ki [8]: 6.7 nM
fraction unbound [9]: > 0.2
IC50 [13]: 13 nM

O=S(=O)(c1cccc2ccccc12)c1n[nH]c2ccc(CN3CCNCC3)cc12
Ki [8]: 0.24 nM
fraction unbound [9]: > 0.2
IC50 [13]: 19 nM

O=S(=O)(c1cccc2ccccc12)c1n[nH]c2cc(NC3CCNCC3)ccc12
Ki [8]: 53 nM
fraction unbound [9]: > 0.2

O=S(=O)(c1cccc2ccccc12)c1n[nH]c2c(NCC3CCNCC3)cccc12
Ki [8]: 17 nM
fraction unbound [9]: > 0.2
IC50 [13]: 87 nM

CC(C)[C@H](N)CNc1ccc2[nH]nc(S(=O)(=O)c3cccc4ccccc34)c2c1
fraction unbound [9]: > 0.2

O=S(=O)(c1cccc2ccccc12)c1n[nH]c2cccc(NC3CCNCC3)c12
Ki [8]: 2.8 nM
fraction unbound [9]: > 0.2
IC50 [13]: 56 nM

O=S(=O)(c1cccc(F)c1)c1n[nH]c2ccc(NC3CCNCC3)cc12
Ki [8]: 6.7 nM
fraction unbound [9]: > 0.2
IC50 [13]: 94 nM

O=C(CCN1CCCCC1)Nc1cccc2c(S(=O)(=O)c3cccc4ccccc34)n[nH]c12
Ki [8]: 24 nM
fraction unbound [9]: > 0.2

O=C(Nc1cccc2c(S(=O)(=O)c3cccc4ccccc34)n[nH]c12)C1CCNCC1
Ki [8]: 28 nM
fraction unbound [9]: > 0.2

NCCNc1cccc2c(S(=O)(=O)c3cccc4ccccc34)n[nH]c12
Ki [8]: 17 nM
fraction unbound [9]: > 0.2
IC50 [13]: 93 nM

NCCC(=O)Nc1ccc2c(S(=O)(=O)c3cccc4ccccc34)n[nH]c2c1
Ki [8]: 24 nM
fraction unbound [9]: > 0.2
IC50 [13]: 456 nM

O=S(=O)(c1cccc2ccccc12)c1n[nH]c2c(NC3CCCNC3)cccc12 (stereo unspecified)
Ki [8]: 66 nM
fraction unbound [9]: > 0.2

CCN(CC)CCC(=O)Nc1ccc2c(S(=O)(=O)c3cccc4ccccc34)n[nH]c2c1
Ki [8]: 65 nM
fraction unbound [9]: > 0.2
